Data on 36 sequences can be found in the EternaBench riboswitch data.

The test system of the data set is MS2 coat protein. The data set is described as follows: apparent Kd, MS2 coat protein; higher = weaker binding; RNA-MaP array; FMN 200 µM where present. The essentials: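 Binding was read on Illumina sequencing-chip clusters where stalled E. coli RNA polymerase had transcribed each design. A titration of SNAP-549-labelled MS2 coat protein began at 0.7 or 1.5 nM and doubled to 3 µM, once without ligand and once with constant ligand, in 100 mM Tris-HCl pH 7.5, 80 mM KCl, 4 mM MgCl2, BSA, DTT, yeast tRNA and Tween-20. The apparent Kd is the median of filtered per-cluster binding-curve fits, based on green signal normalised to red-channel RNA signal and control-cluster median Fmax.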

Setting [1] is: designed as: ON switch for flavin mononucleotide, no ligand.
Where [2] appears, read: ligand present: flavin mononucleotide, designed as: ON switch for flavin mononucleotide.
[3] abbreviates: designed as: OFF switch for flavin mononucleotide, no ligand.
[4] abbreviates: ligand present: flavin mononucleotide, designed as: OFF switch for flavin mononucleotide.

For “AUAUAUACCCAGAAGGUGCCAGCGAGAGCUGCACAUGAGGAUCACCCAUGUUGUCGGUGACGACGCAAGGAUAUGGGUAUAUAU”, the “apparent Kd” value runs as follows: under setting [1], 25.2 nM; under setting [2], 7.86 nM.

For “GUGGUCAGACAUGAGGAUCACCCAUGUGGAAUAAAUAAGGACUAGGAUAUGGAAUAUAGGAUAUACCAGAAGGAGUGGUUGGUG”, the “apparent Kd” value came to 56.4 nM under setting [1] and 60 nM under setting [2].

For the sequence “AACGAGCAAGAUUAUUAUGAAUAAACAUGAGGAUCACCCAUGUAGGAUAUGCAGUGGAAUACACUGCAGAAGGACAUAAGCUCG”, the “apparent Kd” value reads like this: under setting [3], 7.2 nM; under setting [4], 19 nM.

As to “CGGUUACAAGGAUAUACAUGAGGAUCACCCAUGUCUCUCCGGGCGGAUCGAUAAUUUUGUAGAAGGUGUAAGGG”, the “apparent Kd” value was determined as 24.5 nM under setting [3] and 63.7 nM under setting [4].

“CAAUUUAGCGAGAAGGAGCGCCCGUAGGUACAUGAGGAUCACCCAUGUCCUUUGUGCUCUACGCGCUAGGAUAUCGAUAAACAG”: the “apparent Kd” value by setting is: under setting [3], 20.9 nM; under setting [4], 116 nM.

On to “AGAAUAGAAAGAUUAAUAUGAAUACAUGAGGAUCACCCAUGUAAGGAUAUCGACGUCAAUGACGUCGAGAAGGUACAUAAUAAG”, for which the “apparent Kd” value under setting [3] is 17.7 nM and the “apparent Kd” value under setting [4] amounted to 17.6 nM.

Take “GGACCGUGCAGAGUUGGCGGUCGGCAGGAUAUGACAUGAGGAUCACCCAUGUGAACUCCAUUGGGUCAGAAGGGCCACGACACA”: the “apparent Kd” value under setting [3] worked out at 17.6 nM and the “apparent Kd” value under setting [4] came out at 78 nM.

For “AGAUGACGAUGUUAUCUUCGUCGGACAUGAGGAUCACCCAUGUAGGAUAUGCUACUCAAAGAGUAGCAGAAGGACAUGUGUCUU”, the “apparent Kd” value reads like this: under setting [3], 37.4 nM; under setting [4], 245 nM.

For the sequence “GGAAAGUGAGGAUAUGGUAAAGUAAGUAUGUAGUAAGUAAUCCAGAAGGCACAUGAGGAUCACCCAUGUAAAUG”, the “apparent Kd” value is, setting by setting: under setting [3], 28.1 nM; under setting [4], 35.7 nM.

Turning to “UGGUACUAGGGAGGAUAUGGGAAGAUACAUGAGGAUCACCCAUGUUUAAGAAUGCCGUGAGGCAACUAGAAGGCCCUAGUACCU”, the “apparent Kd” value stood at 505 nM under setting [1] and 18.8 nM under setting [2].

As to “UAAUCGUUGCAGAAGGUUAUUAUUAUAUCGUGUCACUUAACAUGAGGAUCACCCAUGUUUUUGAUGAAGGAUAUGCAACGGUAG”, the “apparent Kd” value is, setting by setting: under setting [3], 6.74 nM; under setting [4], 6.83 nM.

For “CAGGUAGACUGAGGAUAUACAAAAGACCUAGUCUAUCUAGGUCAAAUCACAUGAGGAUCACCCAUGUAGAAGGCAGUCUGCCUG”, the “apparent Kd” value runs as follows: under setting [3], 16.8 nM; under setting [4], 27.3 nM.

For the sequence “GGUACUCAAAGAGUACCAAUACGAACAUGAGGAUCACCCAUGUAGGAUAUGCUACUCAAAGAGUAGCAGAAGGACAUGUGCCCU”, the “apparent Kd” value under setting [3] was found to be 60.5 nM and the “apparent Kd” value under setting [4] came out at 608 nM.

For the sequence “UGUCGGAGCAGAGGAUAUUACAUGAGGAUCACCCAUGUAUGAGCCAAUAGCUGGAAACAGCAAUGUAAGAAGGCUGCUCCGACA”, the “apparent Kd” value amounted to 19.1 nM under setting [3] and 206 nM under setting [4].

For the sequence “UGUCGGAGCAGAGGAUAUUACAUGAGGAUCACCCAUGUAUGAACCAAUAGCUGGAAACAGCAAUGUAAGAAGGCUUCUCCGACA”, the “apparent Kd” value stood at 7.13 nM under setting [3] and 45.9 nM under setting [4].

Regarding “GCUGCCGCUGCAGGAUAUCAGCACGUGUAGUGCUGAGAAGGGCACAUGAGGAUCACCCAUGUGAUCAAUUAAUAAGCGUGCAGC”, the “apparent Kd” value runs as follows: under setting [3], 6.86 nM; under setting [4], 16.5 nM.

In the case of “AUGUGGUGCGUAGGAUAUCAUUGAGGGUAACCCUGAGAAGGACGUGAGGACAUGAGGAUCACCCAUGUGGAUCACCCAUGUCAU”, the “apparent Kd” value amounted to 150 nM under setting [3] and 301 nM under setting [4].

Take “AAAACAUGAGGAUCACCCAUGUAAAGAUCGGUUAAUGAAAGUGAGGAUAUACAAAAUUUUAUAGAGUAGAAGGCACUGGGUACA”: the “apparent Kd” value reads like this: under setting [1], 28.7 nM; under setting [2], 30.1 nM.

For the sequence “ACUAGAUGAGGAUAUGCAUAUUUUCGUGUUCUUCUAGGUUAACAUGAGGAUCACCCAUGUAGAAGGCGUCUAUU”, the “apparent Kd” value reads like this: under setting [3], 20.6 nM; under setting [4], 38 nM.

With “CCUGCACAUGAGGAUCACCCAUGUCAGGAUAUCUCGCCGUGAAGAGCAACACGGUAUUAGAGAAGGGACACGGG”, the “apparent Kd” value was determined as 25.1 nM under setting [3] and 23.3 nM under setting [4].

As to “AAAAAACAUGAGGAUCACCCAUGUGAGGAUAUGACUUAAAUAAAGAAAGAAGAAAUAGUCAGAAGGCACAAAUA”, the “apparent Kd” value came to 54.5 nM under setting [3] and 70.4 nM under setting [4].

With “UUGUAAACUAUCCGUACAUGAGGAUCACCCAUGUGCAAGAGCAGAAGGACGUGGCACUCGAGUACGUAGGAUAUGCAUGGAUGG”, the “apparent Kd” value is, setting by setting: under setting [1], 27.1 nM; under setting [2], 9.59 nM.

With “GCAGGUUUACGAGGAUAUGGGUGGUACGAACAUGAGGAUCACCCAUGUUUCCCAGAAGGCGUAGCCUAACAAAGAGAACAGGAG”, the “apparent Kd” value reads like this: under setting [1], 418 nM; under setting [2], 22.2 nM.

On to “CUGCCUUAUGAGAAGGCGAUCAUGAAACAUGAUCGAGGAUAUCAUGUAAACAUGAGGAUCACCCAUGUAUGGGUAUUAUGGUAG”, for which the “apparent Kd” value under setting [1] was 529 nM and the “apparent Kd” value under setting [2] amounted to 74.5 nM.

As for “CGAUAUAUGAAGGGCGAAAGCCCACAUGAGGAUCACCCAUGUAGAAGGCGGGCCGCAACGCGGCCCGAGGAUAUAUAGUAUACA”, the “apparent Kd” value is, setting by setting: under setting [3], 8.05 nM; under setting [4], 8.84 nM.

As for “AUACAUGAGGAUCACCCAUGUUACAUGGGCUAGUUUUAACGUAGAAGGAUGUUAUUAUUAUUAGCAUAGGAUAUACAAUUUGAA”, the “apparent Kd” value came out at 274 nM under setting [3] and 248 nM under setting [4].

As for “GGUCGUCCCAUUAACAUGAGGAUCACCCAUGUCAAAAGACAUGAGGAUAUGCAUCCUAAUUGGAUGCAGAAGGCAUGGACGACC”, the “apparent Kd” value by setting is: under setting [1], 1060 nM; under setting [2], 87.7 nM.

Turning to “UCGCGGUGAGGAUAUAGGUCAAUGCAGGGUCACCAGAUUGCCUAGAAGGCACAUGAGGAUCACCCAUGUGGUAG”, the “apparent Kd” value came out at 49 nM under setting [3] and 157 nM under setting [4].

For the sequence “CUGAUGUGAGGAUAUCUAAAAGAAACUGGGCAAAAUACCAGAGAGAAGGCACAUGAGGAUCACCCAUGUAACGA”, the “apparent Kd” value under setting [3] is 19.1 nM and the “apparent Kd” value under setting [4] turned out to be 69.5 nM.

For “GUGCACAUUCGAGGAUAUCGGAGAGGACUCCUUCGAGAAGGCGAUUCGUGCCGUGUUAUUCUGGACAUGAGGAUCACCCAUGUG”, the “apparent Kd” value by setting is: under setting [1], 45 nM; under setting [2], 28.7 nM.

Take “AGUGUCAUCGAGAAGGCCUUAACAUGAGGAUCACCCAUGUUGUAAUAUGGGAGGAUAUCGAUGAUACAGCUACGUUUCGUAGCA”: the “apparent Kd” value runs as follows: under setting [1], 10.1 nM; under setting [2], 5.71 nM.

“CCUGCGGACAAAGGAUAUUGCGGUGGCCGGCUCAGUAAAUCUAGCCAACAUGAGGAUCACCCAUGUAAGAAGGUUGCCGUUGGU”: the “apparent Kd” value under setting [3] was found to be 19.1 nM and the “apparent Kd” value under setting [4] is 35.1 nM.

On to “AGGAGGUCAGGAUAUGCUGCUCGUCACUUGCGUGAUGAGUAGCAGAAGGGACAUGAGGAUCACCCAUGUAAAAA”, for which the “apparent Kd” value is, setting by setting: under setting [3], 52.6 nM; under setting [4], 88.7 nM.

As for “GAUCCUUAAGUCAGGAUAUCAAGCAAACUCUAAAUUGAGAAGGGACAUGAGGAUCACCCAUGUCACCGAAAUAA”, the “apparent Kd” value is, setting by setting: under setting [3], 14.7 nM; under setting [4], 16.2 nM.

With “CGCUAUGACAUAGGAUAUUGGUACAUGAGGAUCACCCAUGUCAACUAUGGAAUAGAAUUAGUUGACAAGAAGGAUGUGGUAGCG”, the “apparent Kd” value runs as follows: under setting [1], 47.2 nM; under setting [2], 10.3 nM.

“AAUUAGGUCACAGGAUAUACAACAACCAAUGCUGUAGAAGGGUGUCACAUACUUAGCUGACAUGAGGAUCACCCAUGUAUCCAC”: the “apparent Kd” value by setting is: under setting [1], 172 nM; under setting [2], 68.2 nM.

The apparent Kd is a dissociation constant that holds for the conditions of the assay.
